Measured values reported in ChEMBL document CHEMBL5532688, “Carltonine-derived compounds for targeted butyrylcholinesterase inhibition” (RSC Med Chem, 2024).
Activity calls are given as the source filed them. No cut-off for these calls is given here.

Columns and labels:
[1] = target: T1, Acetylcholinesterase (Homo sapiens, UniProt P22303); assay: Inhibition of human AChE using acetylthiocholine iodide as substrate at 10 uM incubated for 1 mins by spectrophotometric Ellman's method
In short: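 Recombinant human AChE, modified Ellman assay; compound in DMSO (single 10 μM screen) preincubated 5 min with enzyme and 5 mM DTNB in pH 7.4 phosphate buffer. […] Triplicate.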

[2] = target: T2, Cholinesterase (Homo sapiens, UniProt P06276); assay: Reversible binding affinity to human BChE using butyrylthiocholine iodide as substrate assessed as reduction in Vmax at 0.445 to 1.400 micromol/L preincubated for 5 min followed by substrate addition and measured after 1 mins by Lineweaver-Burk plot analysis; conditions: dose 0.445-1.4 µmol/L, time 6.0 min
In short: (§1)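 Recombinant human BChE at final activity 0.002 U/μL in phosphate buffer. […] Km, Vmax, Ki and Ki' came from nonlinear regression of velocity curves. Lineweaver–Burk plots were drawn by linear regression.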

[3] = target: T2, Cholinesterase; assay: Reversible binding affinity to human BChE using butyrylthiocholine iodide as substrate assessed as reduction in Km at 0.445 to 1.400 micromol/L preincubated for 5 min followed by substrate addition and measured after 1 mins by Lineweaver-Burk plot analysis; conditions: dose 0.445-1.4 µmol/L, time 6.0 min; in short: as §1
[4] = target: T2, Cholinesterase; assay: Inhibition of human BChE using butyrylthiocholine iodide as substrate incubated for 1 mins by spectrophotometric Ellman's method
[5] = target: T1, Acetylcholinesterase; assay: Inhibition of human AChE using acetylthiocholine iodide as substrate incubated for 1 mins by spectrophotometric Ellman's method
In short: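 Modified Ellman assay on recombinant human AChE (acetylthiocholine) or human BChE (butyrylthiocholine). Enzyme, 5 mM DTNB and DMSO compound dilutions at several concentrations preincubated 5 min in pH 7.4 phosphate buffer. Reaction started with 10 mM substrate, ΔA read at 412 nm for 1 min. IC50 is the mean ± SEM of three independent runs, each in triplicate.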

T1 sequence (P22303 whole entry): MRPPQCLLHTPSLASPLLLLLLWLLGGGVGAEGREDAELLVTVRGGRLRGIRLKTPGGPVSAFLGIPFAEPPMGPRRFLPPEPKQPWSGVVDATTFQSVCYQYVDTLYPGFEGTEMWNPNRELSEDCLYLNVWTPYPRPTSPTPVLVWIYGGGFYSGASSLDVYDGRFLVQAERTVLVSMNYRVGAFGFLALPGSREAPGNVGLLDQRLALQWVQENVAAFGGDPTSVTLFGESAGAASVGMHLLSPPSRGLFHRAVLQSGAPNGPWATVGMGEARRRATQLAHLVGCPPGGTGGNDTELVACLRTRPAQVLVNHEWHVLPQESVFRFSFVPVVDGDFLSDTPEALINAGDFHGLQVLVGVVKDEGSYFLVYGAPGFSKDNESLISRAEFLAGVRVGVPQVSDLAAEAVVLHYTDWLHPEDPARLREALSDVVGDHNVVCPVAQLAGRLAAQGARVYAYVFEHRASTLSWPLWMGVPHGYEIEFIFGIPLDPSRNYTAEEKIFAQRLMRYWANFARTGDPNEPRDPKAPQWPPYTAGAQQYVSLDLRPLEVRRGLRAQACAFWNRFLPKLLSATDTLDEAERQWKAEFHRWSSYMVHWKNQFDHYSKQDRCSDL
T2 sequence (P06276 whole entry): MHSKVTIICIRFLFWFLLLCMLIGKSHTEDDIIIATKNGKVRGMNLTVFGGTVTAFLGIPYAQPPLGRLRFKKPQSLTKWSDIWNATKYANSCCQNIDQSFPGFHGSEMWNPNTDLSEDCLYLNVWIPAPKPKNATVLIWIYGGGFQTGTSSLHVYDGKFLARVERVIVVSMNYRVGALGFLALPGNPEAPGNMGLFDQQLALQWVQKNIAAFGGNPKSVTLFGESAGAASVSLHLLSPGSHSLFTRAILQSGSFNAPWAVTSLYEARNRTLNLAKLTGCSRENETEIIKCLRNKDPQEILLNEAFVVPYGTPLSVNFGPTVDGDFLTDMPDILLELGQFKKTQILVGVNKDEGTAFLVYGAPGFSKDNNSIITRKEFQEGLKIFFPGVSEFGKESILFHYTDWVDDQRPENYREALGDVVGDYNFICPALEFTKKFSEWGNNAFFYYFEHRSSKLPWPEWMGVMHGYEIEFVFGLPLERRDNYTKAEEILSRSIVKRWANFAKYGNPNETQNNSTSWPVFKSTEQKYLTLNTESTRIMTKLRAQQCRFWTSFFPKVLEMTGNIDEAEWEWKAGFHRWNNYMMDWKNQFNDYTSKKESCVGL

Row | Compound | inhibition [1] | further results
1 | CCCOc1ccc(CCN(CCC)Cc2ccc(OCc3ccccc3)cc2)cc1 | inactive | –
2 | c1ccc(CCCCNCc2ccc(OCc3ccccc3)cc2)cc1 | inactive | –
3 | C=CCN(Cc1ccccc1)Cc1cccc(OCc2ccccc2)c1 | inactive | –
4 | CCN(Cc1ccc(OCc2ccccc2)cc1)C(C)CCc1ccccc1 (stereo not given) | inactive | –
5 | CCCN(CCc1ccc(O)cc1)Cc1ccc(OCc2ccccc2)cc1 | inactive | Activity [2]: Active; Activity [3]: Active
6 | COc1ccccc1CCNCc1cccc(OCc2ccccc2)c1 | inactive | –
7 | c1ccc(CCNCc2ccc(OCc3ccccc3)cc2)cc1 | inactive | –
8 | COc1ccc(CCNCc2ccc(OCc3ccccc3)cc2)cc1 | inactive | –
9 | CCCN(CCCc1ccccc1)Cc1ccc(OCc2ccccc2)cc1 | inactive | –
10 | CCCN(CCCc1ccccc1)Cc1cccc(OCc2ccccc2)c1 | inactive | –
11 | c1ccc(COc2ccc(CNCc3ccccn3)cc2)cc1 | inactive | –
12 | c1ccc(CNCc2ccc(OCc3ccccc3)cc2)cc1 | inactive | –
13 | CCN(CCCc1ccccc1)Cc1cccc(OCc2ccccc2)c1 | inactive | –
14 | COc1cccc(CCNCc2ccc(OCc3ccccc3)cc2)c1 | inactive | –
15 | CCCN(CCc1ccccc1)Cc1cccc(OCc2ccccc2)c1 | inactive | –
16 | CC(CNCc1cccc(OCc2ccccc2)c1)c1ccccc1 (stereo not given) | inactive | –
17 | Clc1cccc(NCc2cccc(OCc3ccccc3)c2)c1 | inactive | –
18 | C=CCN(CCc1ccc(O)cc1)Cc1cccc(OCc2ccccc2)c1 | inactive | –
19 | c1ccc(CCNCc2cccc(OCc3ccccc3)c2)cc1 | inactive | –
20 | c1ccc(CCCNCc2cccc(OCc3ccccc3)c2)cc1 | inactive | –
21 | C=CCN(CCCc1ccccc1)Cc1cccc(OCc2ccccc2)c1 | inactive | –
22 | COc1ccc(CCNCc2cccc(OCc3ccccc3)c2)cc1 | inactive | –

Row | Compound | inhibition [1] | further results
23 | C=CCOc1ccc(CCN(CC=C)Cc2cccc(OCc3ccccc3)c2)cc1 | inactive | –
24 | c1ccc(COc2ccc(CNCCc3ccccn3)cc2)cc1 | inactive | –
25 | c1ccc(CNCc2cccc(OCc3ccccc3)c2)cc1 | inactive | –
26 | COc1ccccc1CCNCc1ccc(OCc2ccccc2)cc1 | inactive | –
27 | CC(CNCc1ccc(OCc2ccccc2)cc1)c1ccccc1 (stereo not given) | inactive | –
28 | CC(CCc1ccccc1)NCc1ccc(OCc2ccccc2)cc1 (stereo not given) | inactive | –
29 | C=CCN(CCc1ccccc1)Cc1cccc(OCc2ccccc2)c1 | inactive | –
30 | CCN(CCc1ccccc1)Cc1cccc(OCc2ccccc2)c1 | inactive | –
31 | C=CCOc1ccc(CCNCc2cccc(OCc3ccccc3)c2)cc1 | inactive | –
32 | Clc1ccc(CCNCc2ccc(OCc3ccccc3)cc2)cc1 | inactive | –
33 | COc1ccc(CNCc2cccc(OCc3ccccc3)c2)cc1OC | inactive | –
34 | C=CCOc1ccc(CCN(CC=C)Cc2ccc(OCc3ccccc3)c(OC)c2)cc1 | – | IC50 [4]: > 10 µM
35 | CCCN(Cc1ccc(OCc2ccccc2)cc1)C(C)CCc1ccccc1 (stereo not given) | inactive | –
36 | COc1cccc(CCNCc2cccc(OCc3ccccc3)c2)c1 | inactive | –
37 | CCCN(Cc1ccccc1)Cc1ccc(OCc2ccccc2)cc1 | inactive | –
38 | Oc1ccc(CCNCc2cccc(OCc3ccccc3)c2)cc1 | inactive | –
39 | CCN(Cc1ccccc1)Cc1cccc(OCc2ccccc2)c1 | inactive | –
40 | CCN(Cc1ccccc1)Cc1ccc(OCc2ccccc2)cc1 | inactive | –
41 | CN(CCc1ccc(O)cc1)Cc1cc2c(cc1-c1cccc3c1N(C)CC3)OCO2 | – | IC50 [5]: > 100 µM
42 | Oc1ccc(CCNCc2ccc(OCc3ccccc3)cc2)cc1 | inactive | –
43 | c1ccc(CCCNCc2ccc(OCc3ccccc3)cc2)cc1 | inactive | –
